Drawing on ChEMBL document CHEMBL5096213 (Bioorg Med Chem, 2022), this text covers viability, Kd and TdeltaS for seven compounds.

Data set [1] in a line: Cytotoxicity against African green monkey Vero cells assessed as cell viability at 1.5 mM incubated for 24 hrs by XTT assay. Format: toxicity, cell-based. The conditions noted are these: chlorocebus sabaeus, read-out: Activity. In a few lines:
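Vero cells in EMEM with 10% FBS and penicillin/streptomycin were seeded at 500–1000 cells/well. They were dosed from DMSO stocks (final DMSO 0.5%) over 20 μM to 1.5 mM and incubated 24 h at 37 °C, 10% CO2. XTT was added 2 h before read-out at 450 nm, with 660 nm background. Viability was blank-subtracted and normalized to DMSO-only wells as 100%. Values are the mean of two technical replicates.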

Data set [2] in a line: Binding affinity to Mycobacterium tuberculosis PanD assessed as dissociation constant by isothermal titration calorimetry. The essentials: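 ITC at 20 °C, 100 μM Mtb PanD titrated with 2 mM ligand, after desalting into 50 mM Tris pH 7.5. Buffer-versus-compound heats subtracted. KD obtained by least-squares fit of the binding isotherm to a single-site model.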
(ITC needs no label: the signal is the heat of the interaction.)

Data set [3] concerns Mycobacterium tuberculosis. Description: Binding affinity to Mycobacterium tuberculosis PanD assessed as change in entropy by isothermal titration calorimetry. The essentials:
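Mtb PanD (100 μM) in 50 mM Tris pH 7.5 titrated with 2 mM ligand by ITC at 20 °C. Buffer-versus-compound control heats subtracted. Isotherm fitted by least squares to a single-site binding model, which yields the thermodynamic parameters.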

One may read the Kd as the equilibrium constant for the complex coming apart. Turning to `CC(C)Nc1nccnc1C(=O)O`, in data set [1], the viability at 24 h, 1500 µM came out at 50%. Besides, in data set [2], the Kd was more than 100 µM.
Regarding `Nc1cnc(C(=O)O)cn1`, the viability at 24 h, 1500 µM in data set [1] was determined as 50%. The Kd in data set [2] amounted to 37 µM. Further, the TdeltaS in data set [3] was 2.51 kJ/mol.
With `O=C(O)c1nccnc1NCc1ccccc1`, the viability at 24 h, 1500 µM in data set [1] is 50%.
For the compound `O=C(O)c1nccnc1Nc1ccccc1`, the Kd in data set [2] was 47 µM. The TdeltaS in data set [3] was -10.5 kJ/mol.
For the compound `Nc1nccnc1C(=O)O`, in data set [1], the viability at 24 h, 1500 µM is 50%. The dissociation constant Kd in data set [2] turned out to be 40 µM. Further, the TdeltaS in data set [3] was -2.93 kJ/mol.
For the compound `O=C(O)c1cnccn1` [PYRAZINOIC ACID], the TdeltaS in data set [3] came to 12.6 kJ/mol.
On to `CCCNc1nccnc1C(=O)O`, for which the viability at 24 h, 1500 µM in data set [1] amounted to 50%. Also, in data set [2], the dissociation constant (Kd) is 7 µM. For the same compound, in data set [3], the TdeltaS is -23.8 kJ/mol.
